Assay [1] concerns Ca^2+- and ATP-sensitive nonselective cation channels (CA-NSCs). Description: Excised inside-out patch recording of CA-NSC channel gating. The format is biochemical, rat. The conditions noted are these: for Inhibition of Po / effect on gating (in words): cytosolic exposure, Fig. 3 A; for Prevention of inhibition by concomitantly added ATP (in words): Fig. 3 B, 100 μM ATP for PI(4,5)P2.

The test system of a further assay is TrpM2. The conditions noted are these: cytosolic, ref Perraud et al., 2001, Sano et al.; cited from earlier work.
Assay [2] relates to Ca^2+- and ATP-sensitive nonselective cation channels (CA-NSCs). The assay is classed as biochemical, rat. The conditions noted are these: for Effect on the i([DV]) dose response curve (in words): 1 mM nucleotide. The method in brief:
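Inside-out patches from rat brain capillary endothelial cells, cultured 5–6 d, at 25°C. Pipette: 140 mM NaCl, 30 μM benzamil, pH 7.4. Bath: 140 mM KCl or NMDG-Cl, pH 7.1, plus 1 mM CaCl2. i(V) is recorded ± 70 μM DV. KCl data get linear fits; NMDG data get GHK fits with asymptotic negative-potential slope. Currents at −40 mV ± 1 mM nucleotide are normalized to in-patch control and Hill-fitted.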

The next assay concerns TrpM4b. The conditions noted are these: ref Nilius et al., 2004, cited from earlier work.
Assay [3] deals with Ca^2+- and ATP-sensitive nonselective cation channels (CA-NSCs). Description: Ensemble fitting of kinetic binding models to the dose response curves. The assay is classed as biochemical, rat. The conditions noted are these: noncompetitive model with allosteric destabilization, one subunit. The method in brief:
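Custom software ensemble-fits the two-ligand extensions of a reversible-binding scheme to 18 normalized dose response curves (Po, opening and closing rates) from inside-out patches. Error function is summed squared differences between predicted and measured values. Open-state Kds are constrained by microscopic reversibility. Unliganded opening rate is fixed at its average (−40 mV, 1 mM cytosolic Ca2+).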

The test system of assay [4] is CA-NSC channels present in astrocytes. As to conditions: ref Chen et al., 2003; cited from earlier work.
The mark [5] stands for this setting: read-out: K1/2 for inhibition of opening rate, 1 mM Ca2+ i, Vm −40 mV, no DV, Hill fit, deactivated channels.

Where two headings read alike, the source gives them in different places.

The term Inhibition denotes the relative decrease from the control value, in per cent. A higher Inhibition goes with a response far below the control.

As to `NC(=O)c1ccc[n+]([C@@H]2O[C@H](COP(=O)([O-])OP(=O)(O)OC[C@H]3O[C@@H](n4cnc5c(N)ncnc54)[C@H](O)[C@@H]3O)[C@@H](O)[C@H]2O)c1` [NAD^+], the “Inhibition of Po / effect on gating (in words)” value (from here on “Inhibition of Po / effect”) in assay [1] (1 mM Ca2+ i, −40 mV) is “inhibited to a variable extent”. For the same compound, in the assay with TrpM2, the “Effect on TrpM2 (in words)” value was “activated”.

With `Nc1ncnc2c1ncn2[C@@H]1O[C@H](CO)[C@@H](O)[C@H]1O` [Ado, adenosine], in assay [1], the “Prevention of inhibition by concomitantly added ATP (in words)” value (from here on “Prevention of inhibition”) was “none”. For the same compound, the “Inhibition of Po / effect” value in assay [1] (1 mM Ca2+ i, −40 mV) was “inhibited only at high concentrations”.

As for `NC(=O)C1=CN([C@@H]2O[C@H](COP(=O)(O)OP(=O)(O)OC[C@H]3O[C@@H](n4cnc5c(N)ncnc54)[C@H](O)[C@@H]3O)[C@@H](O)[C@H]2O)C=CC1` [NADH], in assay [1] (1 mM Ca2+ i, −40 mV), the “Inhibition of Po / effect” value was “inhibited to a variable extent”.

`O=P(O)(O)OP(=O)(O)O` [pyrophosphate] displayed an Inhibition in assay [1] (2 mM, n = 4) of 92 ± 2%.

In the case of `O=P(O)(O)OC[C@H]1O[C@H](OP(=O)(O)OP(=O)(O)O)[C@H](O)[C@@H]1O` [PRPP, phospho-ribosyl-PP], the “Prevention of inhibition” value in assay [1] is “none”. The “Inhibition of Po / effect” value in assay [1] (1 mM Ca2+ i, −40 mV) was “failed to inhibit channel activity”.

Consider `[O]=[V]([O-])([O-])[O-]` [orthovanadate], for which the “Effect of vanadate solution on CA-NSC gating (in words)” value in assay [1] (1-mM vanadate solution, 1 mM Ca2+ i) is “robust stimulation of channel gating to a Po close to unity”. In addition, the “Increase in single-channel current size” value in assay [2] (1-mM orthovanadate solution (untreated, contains trace DV)) is roughly 30%.

`O=c1ccn([C@@H]2O[C@H](COP(=O)(O)OP(=O)(O)OP(=O)(O)O)[C@@H](O)[C@H]2O)c(=O)[nH]1` [UTP]: the “Inhibition of Po / effect” value in assay [1] (1 mM Ca2+ i, −40 mV) is “compatible with inhibition”. Also, in the assay with TrpM4b, the “Inhibition of TrpM4b (in words)” value is “poor inhibitors”.

With `Nc1nc2c(ncn2[C@@H]2O[C@@H]3COP(=O)(O)O[C@H]3[C@H]2O)c(=O)[nH]1` [cGMP], the “Prevention of inhibition” value in assay [1] is recorded as “none”. Further, the “Inhibition of Po / effect” value in assay [1] (1 mM Ca2+ i, −40 mV) is given as “failed to affect gating”.

`Nc1ncnc2c1ncn2[C@@H]1O[C@H](COP(=O)(O)O)[C@@H](O)[C@H]1O` [AMP]: the Po in assay [1] (1 mM AMP in the presence of ~8 μM DV) is roughly 0.25. In addition, in assay [1] (setting [5]), the IC50 was 1.1 ± 0.2 µM. Moreover, in assay [1] (~8 μM DV vs no DV), the “Increase of K1/2 for inhibition of Po caused by DV” value is roughly 90 ×. Also, the “Effect on the i([DV]) dose response curve (in words)” value in assay [2] is reported as “not altered”. Also, in assay [3], the “Predicted decrease in nucleotide affinity brought upon by DV binding” value (“Predicted decrease” below) is ~10^3 fold. In addition, the “Nucleotide sensitivity of astrocyte CA-NSC channels (in words)” value (from here on “Nucleotide sensitivity”) in assay [4] was “insensitive”.

In the case of `O=C[C@H](O)[C@H](O)[C@H](O)COP(=O)(O)O` [ribose-5P], the “Prevention of inhibition” value in assay [1] is given as “none”. The “Inhibition of Po / effect” value in assay [1] (1 mM Ca2+ i, −40 mV) is “failed to inhibit channel activity”.

Turning to `N=c1c2ncn3c2ncn1[C@@H]1O[C@H](COP(=O)(O)OP(=O)(O)OC[C@H]2O[C@@H]3[C@H](O)[C@@H]2O)[C@@H](O)[C@H]1O` [cADP-ribose], in assay [1], the “Prevention of inhibition” value is on record as “none”. The “Inhibition of Po / effect” value in assay [1] (1 mM Ca2+ i, −40 mV) is recorded as “failed to inhibit channel activity”.

Turning to `O=P(O)(O)O` [Pi, Inorganic phosphate], the “Prevention of inhibition” value in assay [1] is on record as “none”. Moreover, the “Inhibition of Po / effect” value in assay [1] (1 mM Ca2+ i, −40 mV) was “had little effect”.

For the compound `NC(=O)c1ccc[n+]([C@@H]2O[C@H](COP(=O)([O-])OP(=O)(O)OC[C@H]3O[C@@H](n4cnc5c(N)ncnc54)[C@H](OP(=O)(O)O)[C@@H]3O)[C@@H](O)[C@H]2O)c1` [NADP^+], the “Inhibition of Po / effect” value in assay [1] (1 mM Ca2+ i, −40 mV) is “inhibited to a variable extent”.

With `Nc1nc2c(ncn2[C@@H]2O[C@H](COP(=O)(O)OP(=O)(O)OP(=O)(O)O)[C@@H](O)[C@H]2O)c(=O)[nH]1` [GTP], the “Inhibition of Po / effect” value in assay [1] (1 mM Ca2+ i, −40 mV) is listed as “compatible with inhibition”. For the same compound, the “Inhibition of TrpM4b (in words)” value in the assay on TrpM4b is on record as “poor inhibitors”.

On to `Nc1ncnc2c1ncn2[C@@H]1O[C@H](COP(=O)(O)OP(=O)(O)OP(=O)(O)O)[C@@H](O)[C@H]1O` [ATP], for which, in assay [1] (10 mM vs 1 mM Ca2+ i), the “Increase of K1/2 for inhibition of Po” value is roughly 3 fold. For the same compound, the “Opening rate (normalized)” value in assay [1] ((b) 10 μM total ATP, 1 mM free Ca2+, 2 mM free Mg2+) was 0.62 ± 0.12 (n = 3); in assay [1] ((c) 10 μM total ATP, 10 mM free Ca2+, 2.01 mM free Mg2+), 0.61 ± 0.10 (n = 4); in assay [1] ((d) 100 μM total ATP, 1 mM free Ca2+, 0.184 mM free Mg2+), 0.094 ± 0.043 (n = 6); in assay [1] ((e) 100 μM total ATP, 1 mM free Ca2+, 2.03 mM free Mg2+), 0.10 ± 0.03 (n = 14); in assay [1] ((f) 100 μM total ATP, 1 mM free Ca2+, 9.91 mM free Mg2+), 0.16 ± 0.06 (n = 6). Besides, the IC50 stood at 7.3 ± 1 µM in assay [1] (read-out: K1/2 for inhibition of Po, 1 mM Ca2+ i, −80 mV); 52 ± 6 µM in assay [1] (read-out: K1/2 for inhibition of Po, 10 mM Ca2+ i, −40 mV); 34 ± 3 µM in assay [1] (read-out: K1/2 for inhibition of Po, freshly excised (~10 s) channels in 100 μM Ca2+, −40 mV, tentative analysis); 11 ± 2 µM in assay [1] (setting [5]); 8.4 ± 2 µM in assay [1] (read-out: K1/2 for inhibition of opening rate, 1 mM Ca2+ i, −80 mV); 14 ± 5 µM in assay [1] (read-out: K1/2 for inhibition of opening rate, 10 mM Ca2+ i, −40 mV). Moreover, the IC50 in assay [1] (read-out: K1/2 for inhibition of opening rate, freshly excised (~10 s) channels in 100 μM Ca2+, −40 mV, tentative analysis) came out at 15 ± 2 µM. The “Increase of K1/2 for inhibition of Po caused by DV” value in assay [1] (~1.6 μM DV vs no DV) is reported as roughly 40 ×. Further, the “Decrease of K1/2 for inhibition of Po” value in assay [1] (−80 mV vs −40 mV) is listed as “≈ 2 fold”. Besides, the “Effect on the i([DV]) dose response curve (in words)” value in assay [2] is recorded as “not altered”. The “Predicted decrease” value in assay [3] is listed as roughly 200 fold. In addition, the “Fraction of TrpM4b current insensitive to nucleotide” value with TrpM4b (even millimolar [ATP]) is recorded as roughly 20%. For the same compound, in assay [4], the “Nucleotide sensitivity” value is “inhibited”.

Regarding “phosphatidyl inositol 4,5-bisphosphate [PI(4,5)P2]”, the “Inhibition of Po / effect” value in assay [1] (1 mM Ca2+ i, −40 mV) is given as “affected neither CA-NSC gating”.

As for `Nc1ncnc2c1ncn2[C@@H]1O[C@H](COP(=O)(O)OP(=O)(O)OC[C@H]2O[C@@H]([n+]3cccc(C(=O)O)c3)[C@H](O)[C@@H]2O)[C@@H](O)[C@H]1OP(=O)(O)O` [NAADP], the “Inhibition of Po / effect” value in assay [1] (1 mM Ca2+ i, −40 mV) was “inhibited to a variable extent”.

In the case of `Nc1ncnc2c1ncn2[C@@H]1O[C@H](COP(=O)(O)OP(=O)(O)O)[C@@H](O)[C@H]1O` [ADP], the IC50 in assay [1] (setting [5]) came to 4.3 ± 0.5 µM. In assay [1] (~1.6 μM DV vs no DV), the “Increase of K1/2 for inhibition of Po caused by DV” value was roughly 20 ×. Moreover, the “Effect on the i([DV]) dose response curve (in words)” value in assay [2] is listed as “not altered”. In addition, the “Predicted decrease” value in assay [3] is ~10^5 fold. The “Inhibition of TrpM4b (in words)” value in the assay on TrpM4b is reported as “the most potent inhibitor”. For the same compound, in assay [4], the “Nucleotide sensitivity” value is “insensitive”.

On to `Nc1ncnc2c1ncn2[C@@H]1O[C@H](COP(=O)(O)OP(=O)(O)OC[C@H]2OC(O)[C@H](O)[C@@H]2O)[C@@H](O)[C@H]1O` (stereo partly drawn) [ADP-ribose], for which the “Inhibition of Po / effect” value in assay [1] (1 mM Ca2+ i, −40 mV) is “inhibited to a variable extent”. Besides, the “Effect on TrpM2 (in words)” value with TrpM2 is on record as “activated”.

For `NC(=O)C1=CN([C@@H]2O[C@H](COP(=O)(O)OP(=O)(O)OC[C@H]3O[C@@H](n4cnc5c(N)ncnc54)[C@H](OP(=O)(O)O)[C@@H]3O)[C@@H](O)[C@H]2O)C=CC1` [NADPH], the “Inhibition of Po / effect” value in assay [1] (1 mM Ca2+ i, −40 mV) was “inhibited to a variable extent”.

Turning to `Nc1ncnc2c1ncn2[C@@H]1O[C@H](COP(=O)(O)OP(=O)(O)NP(=O)(O)O)[C@@H](O)[C@H]1O` [AMPPNP], in assay [1] (1 mM Ca2+ i, −40 mV), the “Inhibition of Po / effect” value is “effectively inhibited”.
